Test results as given in ChEMBL document CHEMBL1156869, “Selective inhibitors of the JMJD2 histone demethylases: combined nondenaturing mass spectrometric screening and crystallographic approaches” (J Med Chem, 2010).
Active and inactive are the calls of the source. The calls are words filed in the database; no cut-off is given here.

Assays:
[1] = Inhibition of JMJD2E by ESI-MS binding assay
Summary of the method: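 Nondenaturing ESI-MS binding: His-tagged JMJD2E desalted into 15 mM ammonium acetate pH 7.5. Protein (15 μM) mixed with 1 equiv Fe(II) and 1 equiv inhibitor, incubated 30 min at 37 °C, then analysed on a Q-TOF by nanospray. Read-out: ratio of JMJD2E–inhibitor complex to free JMJD2E.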

[2] = Inhibition of JMJD2E by FDH coupled assay
Summary of the method: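 Formaldehyde dehydrogenase-coupled demethylation assay with initial rates from NADH production. IC50 determined from these rates; detection limit about 1 μM IC50.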

[3] = Inhibition of JMJD2E by MALDI-TOF assay
[4] = target: T1, Lysine-specific demethylase 4A (Homo sapiens, UniProt O75164); experiment: Inhibition of JMJD2A by MALDI-TOF assay
T1 sequence (O75164 whole entry): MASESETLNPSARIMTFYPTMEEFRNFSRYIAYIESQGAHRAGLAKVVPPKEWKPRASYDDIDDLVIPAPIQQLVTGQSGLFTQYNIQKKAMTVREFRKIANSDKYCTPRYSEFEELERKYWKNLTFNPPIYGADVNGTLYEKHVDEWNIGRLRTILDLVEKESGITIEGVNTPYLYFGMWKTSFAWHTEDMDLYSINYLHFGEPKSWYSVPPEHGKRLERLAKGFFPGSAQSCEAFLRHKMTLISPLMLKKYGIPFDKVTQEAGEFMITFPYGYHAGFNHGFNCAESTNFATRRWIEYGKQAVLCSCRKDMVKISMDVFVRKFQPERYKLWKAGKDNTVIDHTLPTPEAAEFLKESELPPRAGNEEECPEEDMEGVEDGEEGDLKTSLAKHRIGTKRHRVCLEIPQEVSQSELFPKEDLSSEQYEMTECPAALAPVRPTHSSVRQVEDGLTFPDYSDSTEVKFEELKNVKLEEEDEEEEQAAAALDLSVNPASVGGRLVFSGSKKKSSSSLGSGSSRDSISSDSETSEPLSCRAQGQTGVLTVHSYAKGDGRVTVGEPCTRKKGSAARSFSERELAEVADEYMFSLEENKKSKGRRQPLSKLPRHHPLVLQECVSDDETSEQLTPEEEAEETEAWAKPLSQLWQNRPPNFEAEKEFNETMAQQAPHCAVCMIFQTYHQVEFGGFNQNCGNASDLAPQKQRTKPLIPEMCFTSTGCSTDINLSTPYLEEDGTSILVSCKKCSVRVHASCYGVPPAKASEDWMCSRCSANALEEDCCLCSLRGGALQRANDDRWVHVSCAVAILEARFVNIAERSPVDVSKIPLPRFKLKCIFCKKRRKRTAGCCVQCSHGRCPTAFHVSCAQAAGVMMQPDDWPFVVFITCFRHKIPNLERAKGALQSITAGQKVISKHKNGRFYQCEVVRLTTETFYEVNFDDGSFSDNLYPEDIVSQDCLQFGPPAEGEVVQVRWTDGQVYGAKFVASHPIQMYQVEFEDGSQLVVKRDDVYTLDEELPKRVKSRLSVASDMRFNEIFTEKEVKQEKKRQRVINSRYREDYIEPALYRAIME
Summary of the method: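 Reaction started with 2OG (10 μM) and ARKme3STGGK peptide (10 μM), then 30 min at 37 °C. Quenched with methanol. MALDI-TOF methylation-state intensities gave % demethylation; IC50 from concentration variation.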

[5] = Binding to JMJD2E by nondenaturing ESI-MS, ratio of JMJD2E-inhibitor complex to free JMJD2E
Homo sapiens = organism: Homo sapiens; experiment: Inhibition of human […] by CODD biochemical assay

Row | Activity [1] | IC50 [2] | IC50 [3] | IC50 [4] | Ratio [5] | Activity (Homo sapiens) | Compound
1 | Active | – | – | – | – | – | O=C(O)C(=O)N[C@H](Cc1ccc(OC(=O)c2cccs2)cc1)C(=O)O
2 | Active | 20.1 µM | – | – | 3.5 | – | O=C(O)C(=O)N[C@H](Cc1ccc(OC(=O)c2ccco2)cc1)C(=O)O
3 | Active | – | – | – | – | – | CCC(C(=O)Oc1ccc(C[C@@H](NC(=O)C(=O)O)C(=O)O)cc1)c1ccccc1 (some centres not stated)
4 | Active | – | – | – | – | – | O=C(Cc1ccc(Cl)cc1)Oc1ccc(C[C@@H](NC(=O)C(=O)O)C(=O)O)cc1
5 | Active | – | – | – | – | – | O=C(Cc1ccccc1)Oc1ccc(C[C@@H](NC(=O)C(=O)O)C(=O)O)cc1
6 | Active | – | – | – | – | – | O=C(O)C(=O)N[C@H](Cc1ccc(OC(=O)c2cc3ccccc3s2)cc1)C(=O)O
7 | Active | – | – | – | – | – | CC(C)CC(=O)Oc1ccc(C[C@@H](NC(=O)C(=O)O)C(=O)O)cc1

More lines, now with the values behind:

Row | Compound | Activity [1] | IC50 [2] | IC50 [3] | IC50 [4] | Ratio [5] | Activity (Homo sapiens)
8 | O=C(O)C(=O)N[C@H](Cc1ccc(OCc2ccccc2F)cc1)C(=O)O | Active | 16.6 µM | 25 µM | 10 µM | 3.6 | –
9 | O=C(O)C(=O)N[C@H](Cc1ccc(OS(=O)(=O)c2ccc(F)cc2)cc1)C(=O)O | Active | 11.7 µM | 38 µM | 20 µM | – | inactive
10 | O=C(O)C(=O)N[C@H](Cc1ccc(OCCCN2C(=O)c3ccccc3C2=O)cc1)C(=O)O | Active | 326 µM | – | – | 0.9 | –
11 | O=C(O)C(=O)N[C@H](Cc1ccc(OC(=O)c2cnn(-c3ccc(Cl)cc3)c2C(F)(F)F)cc1)C(=O)O | Active | – | – | – | – | –
12 | Cc1noc(C)c1S(=O)(=O)Oc1ccc(C[C@@H](NC(=O)C(=O)O)C(=O)O)cc1 | Active | 82.9 µM | – | – | 1 | –
13 | O=C(O)C(=O)N[C@H](Cc1ccc(OCC(=O)c2ccc(N3CCCC3)cc2)cc1)C(=O)O | Active | 14.8 µM | 59 µM | 13 µM | 2 | –
14 | O=C(O)C(=O)N[C@H](Cc1ccc(OS(=O)(=O)c2ccc(Br)cc2)cc1)C(=O)O | Active | 5.4 µM | 21 µM | 12 µM | – | inactive
15 | O=C(O)C(=O)N[C@H](Cc1ccc(OC(=O)N2CCOCC2)cc1)C(=O)O | Active | – | – | – | – | –
16 | CC(C)(C)C(=O)COc1ccc(C[C@@H](NC(=O)C(=O)O)C(=O)O)cc1 | Active | 185 µM | – | – | 0.9 | –
17 | Cc1noc(C)c1C(=O)Oc1ccc(C[C@@H](NC(=O)C(=O)O)C(=O)O)cc1 | Active | – | – | – | – | –
18 | O=C(O)C(=O)N[C@H](Cc1ccc(OCc2ccccc2[N+](=O)[O-])cc1)C(=O)O | Active | 14.7 µM | – | – | 3.1 | –
19 | O=C(O)C(=O)N[C@H](Cc1ccc(OC(=O)C2CCCCC2)cc1)C(=O)O | Active | – | – | – | – | –
20 | O=C(O)C(=O)N[C@H](Cc1ccc(OS(=O)(=O)c2ccccc2)cc1)C(=O)O | Active | 14.7 µM | – | – | 5.7 | –
21 | CC(C)(C)c1ccc(S(=O)(=O)Oc2ccc(C[C@@H](NC(=O)C(=O)O)C(=O)O)cc2)cc1 | Active | 8.6 µM | 61 µM | 13 µM | – | inactive
22 | O=C(O)C(=O)N[C@H](Cc1ccc(OCc2ccccc2)cc1)C(=O)O | Active | 37.1 µM | 76 µM | – | 1.7 | –
